Calls of active or inactive are those of the source. The rule behind the calls is not given here.

For assay [1], the system named is P388. The assay is described as follows: Cytotoxicity against mouse P388 cells assessed as growth inhibition at 1x10'-5 M after 72 hrs by Coulter counting analysis relative to control. Format: functional. As to conditions: P388, 72 h, read-out: GI. The essentials:
(§1)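 P388 leukemia cells seeded at 1.1 × 10^4 cells/mL in Fischer's medium with 10% horse serum. Compound dissolved in 0.9% NaCl, with or without 3% Me2SO, at ten times final concentration, filter-sterilized, and added at one-tenth volume. Incubation at 37 °C under 5% CO2; cell numbers counted in triplicate by electronic particle counter after 72 h.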

In assay [2] the test system is P388. The assay is described as follows: Displacement of L-[3H]-fucose from glycoprotein in mouse P388 cells at 10^-4 to 10^-3 M incubated for 2 hrs prior to radioligand addition measured after 30 mins by scintillation spectrometric analysis. It counts as cell-based. The essentials: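 P388 cells grown to midlog phase (4 × 10^5 cells/mL) in Fischer's medium plus 10% horse serum, then resuspended in fresh medium at 5 × 10^6 cells/mL. Preincubated 2 h at 37 °C with shaking with compound at 10^-4 or 10^-3 M. L-[3H]fucose and [14C]glucosamine (nonspecific control) then added for 30 min. Stopped with cold 10% TCA; pellets washed, lipid-extracted, hydrolyzed in 0.5 N NaOH at 85 °C; scintillation counting.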

For assay [3], the system named is P388. Description: Cytotoxicity against mouse P388 cells assessed as growth inhibition at 1x10'-3 M after 72 hrs by Coulter counting analysis relative to control. Format: functional. As to conditions: P388, 72 h, read-out: GI. The essentials: as §1
Assay [4] has as its system P388. The assay is described as follows: Cytotoxicity against mouse P388 cells assessed as growth inhibition at 1x10'-4 M after 72 hrs by Coulter counting analysis relative to control. Format: functional. As to conditions: P388, 72 h, read-out: GI. A digest of the protocol:
as §1

Assay [5] relates to P388. The assay is described as follows: Cytotoxicity against mouse P388 cells assessed as growth inhibition at 5x10'-4 M after 72 hrs by Coulter counting analysis relative to control. It counts as functional. The following applies: P388, 72 h, read-out: GI. The essentials: as §1
Assay [6] has as its system P388. The assay is described as follows: Cytotoxicity against mouse P388 cells assessed as growth inhibition at 2.5x10'-4 M after 72 hrs by Coulter counting analysis relative to control. It counts as functional. The following applies: P388, 72 h, read-out: GI. A digest of the protocol:
as §1

Regarding `COC[C@@H]1OC(O)[C@@H](O)[C@H](O)[C@@H]1O` (stereo not given in full), in the assay with P388 [1], the inhibition of growth at 10 µM stood at 12%. Also, in the assay with P388 [2], the inhibition entry was “inactive”. In addition, in the assay with P388 [3], the inhibition of growth at 1000 µM was 73%. For the same compound, the inhibition of growth at 100 µM in the assay on P388 [4] worked out at 16%.
In the same order, the values of `OC1O[C@@H](CF)[C@@H](O)[C@@H](O)[C@@H]1O` (stereo not given in full) are 3%, “inactive”, 8% and 10%.
With `OC1O[C@@H](C(F)F)[C@@H](O)[C@@H](O)[C@@H]1O` (stereo not given in full), in the assay with P388 [5], the inhibition of growth at 500 µM is 0%. Further, the inhibition result in the assay on P388 [2] was “inactive”. The inhibition of growth at 1000 µM in the assay on P388 [3] was found to be 0%. The inhibition of growth at 100 µM in the assay with P388 [4] was determined as 0%.
In the case of `OC1O[C@@H](CBr)[C@@H](O)[C@@H](O)[C@@H]1O` (stereo not given in full), the inhibition of growth at 500 µM in the assay on P388 [5] is 87%. Also, the inhibition result with P388 [2] is “inactive”. In addition, the inhibition of growth at 1000 µM in the assay on P388 [3] stood at 97%. In addition, the inhibition of growth at 100 µM in the assay on P388 [4] was 33%.
In the same order, the values of `CCOC[C@@H]1OC(O)[C@@H](O)[C@H](O)[C@@H]1O` (stereo not given in full) are 31%, “inactive”, 23% and 25%.
The corresponding values for `O=S(=O)(OC[C@@H]1OC(O)[C@@H](O)[C@H](O)[C@@H]1O)c1ccccc1` (stereo not given in full) are 95%, “inactive”, 97% and 52%.
In the case of `CC[C@@H]1OC(O)[C@@H](O)[C@H](O)[C@@H]1O` (stereo not given in full), in the assay with P388 [2], the inhibition entry is “inactive”. In addition, the inhibition of growth at 1000 µM in the assay with P388 [3] turned out to be 2%.
Consider `OC1O[C@@H](CCl)[C@@H](O)[C@@H](O)[C@@H]1O` (stereo not given in full), for which, in the assay with P388 [1], the inhibition of growth at 10 µM turned out to be 10%. Moreover, the inhibition result in the assay on P388 [2] is “inactive”. For the same compound, the inhibition of growth at 1000 µM with P388 [3] was 15%. Also, in the assay on P388 [4], the inhibition of growth at 100 µM worked out at 10%.
For `CC(=O)O[C@@H]1O[C@@H](C(F)F)[C@@H](OC(C)=O)[C@@H](OC(C)=O)[C@@H]1OC(C)=O`, the inhibition of growth at 250 µM in the assay with P388 [6] was found to be 89%.
Turning to `O=C(NC[C@@H]1OC(O)[C@@H](O)[C@H](O)[C@@H]1O)C(F)(F)F` (stereo not given in full), in the assay with P388 [1], the inhibition of growth at 10 µM was 7%. Further, the inhibition result with P388 [2] was “inactive”. Besides, the inhibition of growth at 1000 µM in the assay on P388 [3] turned out to be 36%. For the same compound, the inhibition of growth at 100 µM with P388 [4] amounted to 14%.
Take `CS(=O)(=O)OC[C@@H]1OC(O)[C@@H](O)[C@H](O)[C@@H]1O` (stereo not given in full): the inhibition of growth at 500 µM in the assay on P388 [5] is 86%. Also, in the assay with P388 [2], the inhibition result was “inactive”. In the assay on P388 [3], the inhibition of growth at 1000 µM is 96%. The inhibition of growth at 100 µM in the assay on P388 [4] turned out to be 56%.
With `Cc1ccc(S(=O)(=O)OC[C@@H]2OC(O)[C@@H](O)[C@H](O)[C@@H]2O)cc1` (stereo not given in full), in the assay with P388 [5], the inhibition of growth at 500 µM amounted to 94%. The inhibition of growth at 10 µM in the assay with P388 [1] is 14%. Further, the inhibition result with P388 [2] is “inactive”. Moreover, in the assay with P388 [3], the inhibition of growth at 1000 µM was 96%. Also, in the assay with P388 [4], the inhibition of growth at 100 µM came out at 25%.
`[N-]=[N+]=NC[C@@H]1OC(O)[C@@H](O)[C@H](O)[C@@H]1O` (stereo not given in full): the inhibition of growth at 10 µM with P388 [1] stood at 7%. Besides, the inhibition result with P388 [2] was “inactive”. The inhibition of growth at 1000 µM with P388 [3] turned out to be 20%. The inhibition of growth at 100 µM in the assay on P388 [4] turned out to be 12%.
The corresponding values for `CC(=O)NC[C@@H]1OC(O)[C@@H](O)[C@H](O)[C@@H]1O` (stereo not given in full) are 15%, “inactive”, 16% and 9%.
Turning to `OC1O[C@@H](COCc2ccccc2)[C@@H](O)[C@@H](O)[C@@H]1O` (stereo not given in full), the inhibition of growth at 500 µM with P388 [5] is 21%. The inhibition entry in the assay on P388 [2] was “inactive”. Also, the inhibition of growth at 1000 µM with P388 [3] amounted to 26%. Besides, the inhibition of growth at 100 µM in the assay with P388 [4] worked out at 17%.
In the same order, the values of `OC1O[C@@H](CI)[C@@H](O)[C@@H](O)[C@@H]1O` (stereo not given in full) are 71%, “inactive”, 91% and 44%.

The values are drawn from ChEMBL document CHEMBL3244048, “Synthesis and biological activity of potential antimetabolites of L-fucose” (1979).
